Most compounds without a hit are left out; they make up all but 1.8% or so of the library.
Statin myotox sup: suppressors of statin myotoxicity in C2C12 myotubes, primary screen, cell-based, single point, plate reader. C2C12 myotubes + simvastatin, ATP luminescence, 48 h; scaled: DMSO 0, geranylgeraniol control 100. rescue of ATP level, % at 7.49 µM. 330,000 tested, 0.78% active. AID 602340, 2012;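 active = mean ATP rescue above about 67%, or every replicate alone reaching that limit, limit read from the data, passing the limit was not always enough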;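 note: myotubes were challenged with 10 µM simvastatin during compound exposure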
Cneo AK release: Cryptococcus neoformans cell lysis inducers, primary screen, AK release luminescence, single concentration; C. neoformans lysis, adenylate kinase release luminescence, 4 h; normalised: neutral wells 0, clomiphene wells 100; lysis activity, % at 15 µM; AID 651654, 2012; 360,000 tested, 0.2% active;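 active = mean lysis activity across replicates of at least 80%, whatever share of replicates individually reach that level; inactive = mean lysis activity below 80%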
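Assay system: log-phase C. neoformans yeast / Quantity: yeast cell density of 5 × 10^6 cells/mL / Medium: fresh YPD growth medium / Compound: single dose / Timing: static 4 h at 37 °C with compound, 1 h detection / Measured by: adenylate kinase release luminescence / Read-out: lysis from increased AK signal / Benchmarks: Clomiphene as positive lysis control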
Efflux pump mplx: inhibitors of Candida efflux pumps in yeast, primary screen, S. cerevisiae, Nile Red, multiplex | S. cerevisiae Candida pump triplex | inhibition, % at 10 µM | 330,000 tested, 0.44% active | AID 485275, 2010;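 active = plate passing quality check with inhibition over a set limit, or well fluorescence over plate mean plus 4 SD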;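 note: Nile Red retained in pooled yeast measured as flow cytometry median fluorescence; 0% = buffer negative control and 100% = Enniatin B positive control; higher means more Nile Red kept so more efflux inhibition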
SUMO Mot1 rescue: yeast Mot1-301 growth rescue at high temperature, primary screen, SUMOylation pathway inhibitor project, S. cerevisiae, ATP luminescence, 38.5C; S. cerevisiae Mot1-301 growth rescue; percent above DMSO median, 100 means doubled; growth rescue, % at 18.8 µM; 320,000 tested, 1% active;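 active = every valid replicate shows activation above 250% relative to neutral control wells; inactive = the rest, any valid replicate at or below 250%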;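 note: OY570 slx delta 5 strain wells were the positive control but not used for scaling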
Yeast cmpd fluor: counter-screen for efflux pump inhibitors: compound fluorescence; shares compounds with Efflux pump mplx; S. cerevisiae AD/pABC3, flow cytometry; fluorescence ratio to DMSO, % at 10 µM; 1,700 tested, 4% active; AID 588517;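 active = fluorescence ratio to DMSO above its plate's cutoff, the plate mean ratio plus 5 SD, cut at about 210% in these data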;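 note: unstained yeast with no Nile Red so the signal is compound autofluorescence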
Mdr1 pump inh: inhibitors of Candida albicans Mdr1 efflux, confirmation, flow cytometry, singleplex, Cherry Pick1 set | S. cerevisiae AD/CaMDR1, Nile Red efflux | 1,700 tested, 1% active | shares compounds with Efflux pump mplx | AID 588518, 2011 | inhibition, % at 10 µM; in the data active = inhibition above about 26%;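 note: 0% = DMSO vehicle and 100% = reference inhibitor; higher means more Nile Red retained so more efflux inhibition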
Cdr2 pump inh: inhibitors of Candida albicans Cdr2 efflux pump, confirmation, S. cerevisiae AD/CaCDR2, flow cytometry, cherry pick 1, singleplex. 1,700 tested, 4% active. shares compounds with Efflux pump mplx. Nile Red retention ratio vs DMSO, % at 10 µM. Nile Red retention; in the data active = Nile Red retention ratio vs DMSO above about 190%;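 note: higher ratio means more blocking of Cdr2 efflux of the dye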
Cdr1 pump inh: inhibitors of Candida albicans Cdr1 efflux pump, confirmation, S. cerevisiae AD/CaCDR1, flow cytometry, cherry pick 1, singleplex; shares compounds with Efflux pump mplx; Nile Red efflux; inhibition, % at 10 µM; 1,700 tested, 1% active; AID 588522, 2011;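 active = inhibition above the screen-wide mean plus twice its standard deviation, cut at about 32% in these data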
* marks the source's active call; other numbers are inactive results; x = no result given.

SMILES	Statin myotox sup	Cneo AK release	Efflux pump mplx	SUMO Mot1 rescue	Yeast cmpd fluor	Mdr1 pump inh	Cdr2 pump inh	Cdr1 pump inh
Cc1ccc(N=C2NC(=O)/C(=C\c3cccs3)S2)cc1C	x	x	6.8*	-3.9	101.5	0.1	133.5	0.1
Cc1ccc(-n2c(-c3ccccc3)c[nH]c2=S)cc1	x	x	0.1	-1.7	x	x	x	x
CCSc1cnc(-c2ccccc2)n1CC	15.6	x	0.5*	75.5	86.5	-0.3	98.1	0.0
O=C(C[C@@H]1C[C@H]2c3cc(NS(=O)(=O)c4ccccc4)ccc3O[C@H]2[C@@H](CO)O1)NC1CCCC1	-1.5	21.0	x	x	x	x	x	x
COc1cc2cc(CN(CCc3ccccc3C)C(=S)NCCCN(C)C)c(=O)[nH]c2cc1OC	x	x	8.9*	-9.2	104.7	-0.1	97.5	-0.3
CC(=O)c1cn(CC(=O)Nc2ccccc2F)c2ccccc12	0.7	-1.5	0.4	-5.1	x	x	x	x
Cc1noc(C)c1NC(=O)Nc1cccc2c1O[C@@H](CN(C)S(=O)(=O)c1ccc(F)cc1)[C@H](C)CN([C@H](C)CO)C2=O	-3.3	-3.5	x	x	x	x	x	x
O=C(CCS(=O)(=O)c1ccccc1F)Nc1ccc(N2CCN(Cc3ccccc3)CC2)cc1	3.9	x	1.9*	9.7	109.5	-0.2	89.3	-0.1
Cc1cc(C(=O)O)n(C(C)(C)C)n1	-8.4	-1.9	2.0*	12.2	95.3	-0.3	95.1	-0.3
O=C1C(Cl)=C(Nc2ccc3cn[nH]c3c2)C(=O)c2ccccc21	-314.7	-4.7	0.7*	1.5	97.0	-0.2	135.3	-0.4
CC(C)NC(=O)N(C)C[C@@H]1OCCCC[C@@H](C)Oc2ccc(NC(=O)Cc3ccccc3)cc2C(=O)N([C@H](C)CO)C[C@@H]1C	x	-1.7	x	x	x	x	x	x
CC(C)n1c(N2CCN(CC(=O)NCc3cccs3)CC2)nc2ccccc21	-12.2	-4.1	1.5*	-11.1	104.7	-0.2	76.3	-0.3
Cc1nnc(NC(=O)CSc2nc3ccccc3o2)s1	-6.8	-0.9	0.1	-0.6	x	x	x	x
N#C/C(=C\c1ccco1)C(=O)Nc1cccc2ncccc12	x	x	0.0	167.2	94.8	-0.3	105.1	-0.1
Fc1ccc2[nH]c3c(N4CCc5ccccc5C4)ncnc3c2c1	x	-2.4	-0.1	122.0	x	x	x	x
COc1ccc(Nc2nc(N)c(C(=O)c3ccc(F)cc3)s2)cc1	-46.4	22.4	12.3*	19.8	97.8	0.0	96.0	0.0
CCOC(=O)c1cc2c(ccn2C)n1Cc1ccc(Cl)cc1	x	x	0.1	7.5	x	x	x	x
C[C@H]1CN([C@@H](C)CO)C(=O)c2cc(NS(=O)(=O)c3ccccc3)ccc2O[C@@H]1CN(C)S(=O)(=O)c1ccc(F)cc1	25.1	x	x	x	x	x	x	x
Cc1ccc(O)c(C(=O)c2cnc3c(c2)CN(CCC(C)C)C(=O)N3)c1	2.2	0.2	0.6*	-5.3	106.7	-0.2	103.6	0.1
O=C(COC(=O)/C=C/c1ccc2ccccc2n1)NNC(=O)c1ccc([N+](=O)[O-])cc1	-3.9	x	x	x	x	x	x	x
CC(=O)Nc1ccc2oc(C)nc2c1	x	x	0.3	158.7	x	x	x	x
O=C1C(=O)N(CNc2cccnc2)c2ccccc21	x	x	0.2	10.9	x	x	x	x
O=C1OCCN1C(=O)[C@H]1[C@H](c2ccc(F)cc2)C(c2cccc(Cl)c2)=NN1c1ccccc1	12.1	-1.7	1.4*	x	110.0	0.0	97.5	0.0
COc1ccc(C(C(=O)NC(C)(C)C)N(CC2CCCO2)C(=O)CCC(=O)Nc2cc(C)on2)cc1 (centres undefined)	4.2	-0.7	0.8*	25.5	100.0	-0.5	98.1	0.1
CO[C@H](CN(C)S(=O)(=O)c1cn(C)cn1)[C@H](C)CN(C(=O)Nc1ccc(F)cc1)[C@H](C)CO	5.5	4.4	x	x	x	x	x	x
SMILES	Statin myotox sup	Cneo AK release	Efflux pump mplx	SUMO Mot1 rescue	Yeast cmpd fluor	Mdr1 pump inh	Cdr2 pump inh	Cdr1 pump inh
Cc1cc(OCC(=O)NCCN2CCOCC2)ccc1Br	-7.5	-1.2	0.1	57.0	x	x	x	x
CCOC(=O)C1CCN(S(=O)(=O)c2ccc3c(c2)CCN3C(=O)C2CCC2)CC1	-5.0	1.0	0.3	7.4	118.0	-0.1	120.5	0.3
COc1cccc(-c2ccc3c(c2)O[C@H](CN(C)C(C)=O)[C@H](C)CN([C@H](C)CO)S3(=O)=O)c1	-3.3	2.1	x	x	x	x	x	x
Cc1ccc(-n2nnc(-c3nccs3)n2)cc1	-35.6	-4.2	0.1	-12.7	x	x	x	x
CN1CCN(C(=O)/C=C/c2ccc([N+](=O)[O-])cc2)CC1	1.9	0.3	12.4*	13.9	98.2	-0.1	89.3	-0.1
CN(Cc1ccccc1)C(NC(=O)c1ccccc1)C(Cl)(Cl)Cl (centres undefined)	0.4	0.5	-0.6	10.9	x	x	x	x
Nc1nonc1-n1nnc(C(=O)N/N=C/c2ccccc2)c1CSc1ccccc1	x	0.6	0.5	15.8	108.3	0.3	101.5	-0.1
CCN1CCN(c2ncnc3sc(C(=O)Nc4ccccc4F)c(C)c23)CC1	-4.3	1.8	0.0	15.4	x	x	x	x
CCc1nnc(NC(=O)COc2ccc3ccccc3c2)s1	0.2	x	0.0	5.3	114.3	0.0	106.0	0.0
O=C(/C=C/c1ccc2c(c1)OCO2)NCCCN1CCOCC1	7.7	-0.8	11.1*	-10.8	98.2	0.0	99.7	-0.1
COc1ccccc1-c1cc2nc(NCCc3ccncc3)ccn2n1	7.9	0.9	x	x	x	x	x	x
Cc1ccc2nc(/C(C#N)=C/c3ccc(-c4ccccc4C(=O)O)o3)[nH]c2c1	2.4	-2.2	0.2	-10.6	x	x	x	x
N#Cc1nc(COc2ccc(Cl)cc2Cl)oc1N1CCOCC1	-3.2	-1.6	0.8*	-25.6	109.5	0.1	108.0	0.0
O=C(Cn1c2ccccc2c(=O)c2ccccc21)Nc1ccccc1F	x	x	16.6*	3.4	97.6	-0.1	102.9	0.4
COc1ccc(-c2ccc(CCC(=O)O)n2NC(N)=O)cc1	-1.4	-1.1	0.1	-11.2	x	x	x	x
O=C(Oc1c(-c2ccccc2)c(=O)n2c3c(cccc13)CC2)c1ccc(Cl)cc1	x	x	0.0	-16.4	96.9	-0.1	96.5	0.0
CC1CCc2c(sc3nc(CN4CCOCC4)nc(N4CCc5ccccc5C4)c23)C1 (centres undefined)	x	x	20.3*	-26.9	90.7	0.0	116.0	-0.1

Compound activity (PubChem)
